From ChEMBL document CHEMBL3421610, “Antimalarial activity of 4-amidinoquinoline and 10-amidinobenzonaphthyridine derivatives” (J Med Chem, 2015)
Converted amounts (≈) assume the structure as drawn. The source made the active and inactive calls. No cut-off for these calls is given here.

Test system: Plasmodium berghei
Test: Antimalarial activity against erythrocytic stage of chloroquine resistant Plasmodium berghei ANKA infected in mouse assessed as cure rate at 160 mg/kg, po qd administered on day 3, 4 and 5 post infection measured 3 times per week for 30 days, starting from day 3 by Thompson test
Format: functional, organism-based
Parameters: dose 160 mg/kg
Conditions: not given
In short: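 Male mice of 16-20 g inoculated intraperitoneally with 5 x 10^6 erythrocytes infected with CQ-resistant P. berghei ANKA. Drug given orally as a suspension once daily on days 3, 4 and 5 post-infection, five mice per dose. Blood films from day 3, three times weekly for 30 days. Cure means parasite-negative on day 30 or surviving 30 days. Mice losing >20% body weight sacrificed.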
In the case of `CCN(CC)CCCN/C(=N\c1ccnc2cc(Cl)ccc12)C(C)C`, the Activity is reported as “Active”.
For `C/C(=N/c1ccnc2cc(Cl)ccc12)NC1CCN(Cc2ccccc2)CC1`, the Activity was “inactive”.
With `C/C(=N/c1ccnc2cc(Cl)ccc12)NCCCN1CCCCC1` the Activity was “inactive”.
In the case of `C/C(=N/c1ccnc2cc(Cl)ccc12)NC1CCN(C(C)C)CC1`, the Activity is reported as “inactive”.

Target: hERG (KCNH2) (Homo sapiens, UniProt Q12809)
Sequence (Q12809 whole entry): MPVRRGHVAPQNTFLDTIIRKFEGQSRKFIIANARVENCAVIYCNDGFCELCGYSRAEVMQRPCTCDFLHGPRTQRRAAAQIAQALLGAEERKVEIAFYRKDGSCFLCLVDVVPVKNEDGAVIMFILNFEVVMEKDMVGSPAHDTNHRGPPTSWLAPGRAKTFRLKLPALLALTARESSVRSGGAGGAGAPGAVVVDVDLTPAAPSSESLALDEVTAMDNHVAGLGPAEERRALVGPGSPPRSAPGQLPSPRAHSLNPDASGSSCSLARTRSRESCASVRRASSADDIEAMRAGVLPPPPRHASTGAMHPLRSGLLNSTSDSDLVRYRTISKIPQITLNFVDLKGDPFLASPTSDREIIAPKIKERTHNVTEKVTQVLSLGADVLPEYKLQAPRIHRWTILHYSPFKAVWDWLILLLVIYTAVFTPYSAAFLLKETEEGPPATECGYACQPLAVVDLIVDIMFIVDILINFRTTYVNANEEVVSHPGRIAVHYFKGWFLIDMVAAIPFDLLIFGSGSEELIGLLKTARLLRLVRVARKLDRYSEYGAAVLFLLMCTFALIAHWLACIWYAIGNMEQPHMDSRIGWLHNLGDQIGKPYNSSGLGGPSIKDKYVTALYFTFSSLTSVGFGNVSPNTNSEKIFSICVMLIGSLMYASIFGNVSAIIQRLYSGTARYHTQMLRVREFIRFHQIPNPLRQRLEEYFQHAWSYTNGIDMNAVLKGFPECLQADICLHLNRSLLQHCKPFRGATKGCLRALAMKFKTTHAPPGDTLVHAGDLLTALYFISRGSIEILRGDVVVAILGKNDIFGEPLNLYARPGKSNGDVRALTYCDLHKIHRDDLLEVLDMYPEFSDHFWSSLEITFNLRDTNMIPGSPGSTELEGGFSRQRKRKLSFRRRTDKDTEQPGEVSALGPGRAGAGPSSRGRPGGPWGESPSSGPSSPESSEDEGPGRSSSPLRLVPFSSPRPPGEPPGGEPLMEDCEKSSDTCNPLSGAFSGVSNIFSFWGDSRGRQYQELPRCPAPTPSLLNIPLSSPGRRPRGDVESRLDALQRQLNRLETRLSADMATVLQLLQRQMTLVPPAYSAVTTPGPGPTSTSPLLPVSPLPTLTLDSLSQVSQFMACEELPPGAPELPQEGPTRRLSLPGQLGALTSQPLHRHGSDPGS
Test: Inhibition of human ERG expressed in CHL cells assessed as tail current at 10 uM after 7 mins by patch clamp assay relative to control
Format: cell-based
Conditions: CHL cells expressing human ERG
In the case of `C/C(=N/c1ccnc2cc(Cl)ccc12)NCCCN1CCCCC1`, the inhibition at 7 min, 10 µM is reported as 27.7%.

Test system: not listed separately
Test: Mean residence time in ICR mouse at 80 mg/kg, po
Format: ADME, organism-based
Parameters: dose 80 mg/kg, route oral
Conditions: in vivo
In short: (§1)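 Male 7-week-old ICR mice, 23–28 g, given a single intragastric dose of 80 mg/kg in DD water (100 µL/20 g). Three mice per time point; whole blood taken by cardiac puncture into lithium heparin tubes and spun to plasma. Parameters come from plasma concentration–time curves of parent drug. t1/2 = ln2/kel from the log plot. AUC by linear trapezoidal rule, extrapolated to infinity; MRT = AUMC/AUC.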
With `CCN(CC)CCCN/C(=N\c1ccnc2cc(Cl)ccc12)C(C)C` the MRT was 7.64 h.

Test system: not listed separately
Test: Half life in human liver microsomes at 1 uM by LC/MS analysis
Format: ADME
Conditions: not given
In short: (§2)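 Compound at 1 µM final, diluted from […], with 0.5 mg/mL pooled human or mouse liver microsomes, NADP, MgCl2 and 0.1 M PBS pH 7.4. Reaction started with 1 U/mL G6PD and shaken at 37 °C. Aliquots quenched in cold acetonitrile at 0, 10, 20, 30 and 60 min and quantified by LC/MS. Half-life from log plot of total ion chromatogram area remaining.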
`CCN(CC)CCCN/C(=N\c1ccnc2cc(Cl)ccc12)C(C)C` showed a half-life at 1 µM greater than 1 h.
Work on `C/C(=N/c1ccnc2cc(Cl)ccc12)NC1CCN(Cc2ccccc2)CC1` yielded a half-life at 1 µM greater than 1 h.
In the case of `C/C(=N/c1ccnc2cc(Cl)ccc12)NCCCN1CCCCC1`, the half-life at 1 µM is reported as greater than 1 h.
For `C/C(=N/c1ccnc2cc(Cl)ccc12)NC1CCN(C(C)C)CC1`, the half-life at 1 µM was greater than 1 h.

Test system: not listed separately
Test: Tmax in ICR mouse at 80 mg/kg, po
Format: ADME, organism-based
Parameters: dose 80 mg/kg, route oral
Conditions: in vivo
In short: as §1
With `CCN(CC)CCCN/C(=N\c1ccnc2cc(Cl)ccc12)C(C)C` the Tmax was 0.5 h.

Test system: Plasmodium falciparum
Test: Antimalarial activity against chloroquine-resistant Plasmodium falciparum W2 assessed as growth inhibition after 18 hrs by [3H]-hypoxanthine uptake assay
Format: functional, organism-based
Conditions: not given
In short: (§3)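 P. falciparum clones D6, W2 and TM91C235; modified semiautomated microdilution. Compounds in DMSO, diluted in RPMI 1640 with 10% human plasma, tested over (1.56-100) x 10^-9 M; final DMSO 0.25-0.5%. Inoculum 0.5% parasitemia, 1% hematocrit. 24 h incubation, then [3H]-hypoxanthine added, further 18 h. Harvested and read by scintillation counting; IC50 by nonlinear regression.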
For `CCN(CC)CCCN/C(=N\c1ccnc2cc(Cl)ccc12)C(C)C`, the IC50 was 42 nM.
For `C/C(=N/c1ccnc2cc(Cl)ccc12)NC1CCN(Cc2ccccc2)CC1`, the IC50 was 199 nM.
With `C/C(=N/c1ccnc2cc(Cl)ccc12)NCCCN1CCCCC1` the IC50 was 36 nM.
With `C/C(=N/c1ccnc2cc(Cl)ccc12)NC1CCN(C(C)C)CC1` the IC50 was 166 nM.

Test system: Mus musculus
Test: Toxicity in mouse infected with erythrocytic stage of chloroquine resistant Plasmodium berghei ANKA up to 160 mg/kg, po qd administered on day 3, 4 and 5 post infection measured over 30 days
Format: organism-based, Erythrocyte
Parameters: dose 160 mg/kg, route oral
Conditions: in vivo, 720 h
In short: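 Male mice of 16-20 g infected intraperitoneally with CQ-resistant P. berghei ANKA (5 x 10^6 infected erythrocytes). Oral dosing once daily on days 3-5, five mice per group. Animals followed for 30 days by blood films; mice losing >20% body weight sacrificed.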
With `CCN(CC)CCCN/C(=N\c1ccnc2cc(Cl)ccc12)C(C)C` the Activity was “Non-toxic”.
With `C/C(=N/c1ccnc2cc(Cl)ccc12)NC1CCN(Cc2ccccc2)CC1` the Activity was “Non-toxic”.
In the case of `C/C(=N/c1ccnc2cc(Cl)ccc12)NCCCN1CCCCC1`, the Activity is reported as “Non-toxic”.
In the case of `C/C(=N/c1ccnc2cc(Cl)ccc12)NC1CCN(C(C)C)CC1`, the Activity is reported as “Non-toxic”.

Test system: Plasmodium falciparum
Test: Antimalarial activity against chloroquine-sensitive Plasmodium falciparum D6 assessed as growth inhibition after 18 hrs by [3H]-hypoxanthine uptake assay
Format: functional, organism-based
Conditions: not given
In short: as §3
Molecule `CCN(CC)CCCN/C(=N\c1ccnc2cc(Cl)ccc12)C(C)C` has an IC50 of 22 nM.
`C/C(=N/c1ccnc2cc(Cl)ccc12)NC1CCN(Cc2ccccc2)CC1` gave an IC50 of 56 nM.
With `C/C(=N/c1ccnc2cc(Cl)ccc12)NCCCN1CCCCC1` the IC50 was 25 nM.
With `C/C(=N/c1ccnc2cc(Cl)ccc12)NC1CCN(C(C)C)CC1` the IC50 was 108 nM.

Test system: HepG2
Test: Cytotoxicity against human HepG2 cells after 48 hrs by MTT assay
Format: cell-based
Conditions: HepG2, 48 h
In short: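 HepG2 cells in supplemented MEM, plated at 9570 cells/well in 384-well format and incubated overnight at 37 °C, 5% CO2. Twelve duplicate 1.6-fold dilutions, 57–10,000 ng/ml, incubated 48 h. MTT added for 1 h at room temperature in the dark, formazan dissolved in acidified isopropanol, absorbance read. IC50 by sigmoidal variable-slope nonlinear regression; tryptanthrin control.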
Molecule `CCN(CC)CCCN/C(=N\c1ccnc2cc(Cl)ccc12)C(C)C` has an IC50 greater than 24.2 µg/mL.
Work on `C/C(=N/c1ccnc2cc(Cl)ccc12)NC1CCN(Cc2ccccc2)CC1` yielded an IC50 of 8.07 µg/mL (≈ 20.5 µM).
For `C/C(=N/c1ccnc2cc(Cl)ccc12)NCCCN1CCCCC1`, the IC50 was 23.3 µg/mL (≈ 67.5 µM).
`C/C(=N/c1ccnc2cc(Cl)ccc12)NC1CCN(C(C)C)CC1` gave an IC50 of 5.71 µg/mL (≈ 16.6 µM).

Test system: not listed separately
Test: Apparent volume of distribution during terminal phase in ICR mouse at 80 mg/kg, po
Format: ADME, organism-based
Parameters: dose 80 mg/kg, route oral
Conditions: in vivo, read-out: Vz/F
Molecule `CCN(CC)CCCN/C(=N\c1ccnc2cc(Cl)ccc12)C(C)C` has a Vd/F of 214 L/kg.

Test system: Plasmodium berghei
Test: Antimalarial activity against erythrocytic stage of chloroquine resistant Plasmodium berghei ANKA infected in mouse assessed as parasite clearance at 160 mg/kg, po qd administered on day 3, 4 and 5 post infection measured on day 2 to 7 post last dose
Format: functional, organism-based
Parameters: dose 160 mg/kg
Conditions: not given
In short: (§4)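 Male mice of 16-20 g inoculated intraperitoneally with 5 x 10^6 erythrocytes infected with CQ-resistant P. berghei ANKA. Drug given orally as a suspension once daily on days 3, 4 and 5 post-infection, five mice per dose. Parasitemia followed by blood films from day 3, three times weekly for 30 days; infected untreated mice served as negative controls.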
With `C/C(=N/c1ccnc2cc(Cl)ccc12)NC1CCN(Cc2ccccc2)CC1` the Activity was “Active”.
In the case of `C/C(=N/c1ccnc2cc(Cl)ccc12)NC1CCN(C(C)C)CC1`, the Activity is reported as “Active”.

Test system: Plasmodium falciparum
Test: Antimalarial activity against chloroquine-resistant Plasmodium falciparum C235 assessed as growth inhibition after 18 hrs by [3H]-hypoxanthine uptake assay
Format: functional, organism-based
Conditions: not given
In short: as §3
Work on `CCN(CC)CCCN/C(=N\c1ccnc2cc(Cl)ccc12)C(C)C` yielded an IC50 of 25.8 nM.
Molecule `C/C(=N/c1ccnc2cc(Cl)ccc12)NC1CCN(Cc2ccccc2)CC1` has an IC50 of 87 nM.
`C/C(=N/c1ccnc2cc(Cl)ccc12)NCCCN1CCCCC1` gave an IC50 of 14 nM.
With `C/C(=N/c1ccnc2cc(Cl)ccc12)NC1CCN(C(C)C)CC1` the IC50 was 134 nM.

Test system: not listed separately
Test: AUCinfinity in ICR mouse at 80 mg/kg, po
Format: ADME, organism-based
Parameters: time infinity, dose 80 mg/kg, route oral
Conditions: plasma
In short: as §1
For `CCN(CC)CCCN/C(=N\c1ccnc2cc(Cl)ccc12)C(C)C`, the AUC(0-inf) was 3620 ng·h/mL.

Test system: not listed separately
Test: Cmax in ICR mouse at 80 mg/kg, po
Format: ADME, organism-based
Parameters: dose 80 mg/kg, route oral
Conditions: in vivo
In short: as §1
`CCN(CC)CCCN/C(=N\c1ccnc2cc(Cl)ccc12)C(C)C` showed a Cmax of 696 ng/mL.

Test system: Plasmodium berghei
Test: Antimalarial activity against erythrocytic stage of chloroquine resistant Plasmodium berghei ANKA infected in mouse assessed as reduction of parasitemia at 160 mg/kg, po qd administered on day 3, 4 and 5 post infection measured 2 days post last dose relative to control
Format: functional
Parameters: scale not given: the % may be the effect or the level left
Conditions: not given
In short: as §4
`C/C(=N/c1ccnc2cc(Cl)ccc12)NCCCN1CCCCC1` gave an Activity of 95.4%.

Test system: not listed separately
Test: Apparent oral clearance in ICR mouse at 80 mg/kg
Format: ADME, organism-based
Parameters: dose 80 mg/kg, route oral
Conditions: in vivo
For `CCN(CC)CCCN/C(=N\c1ccnc2cc(Cl)ccc12)C(C)C`, the CL/F was 371 mL/min/kg.

Test system: not listed separately
Test: AUClast in ICR mouse at 80 mg/kg, po
Format: ADME, organism-based
Parameters: time 0 - last, dose 80 mg/kg, route oral
Conditions: plasma
`CCN(CC)CCCN/C(=N\c1ccnc2cc(Cl)ccc12)C(C)C` showed an AUC(0-t) of 3510 ng·h/mL.

Test system: not listed separately
Test: Elimination half life in ICR mouse at 80 mg/kg, po
Format: ADME, organism-based
Parameters: dose 80 mg/kg, route oral
Conditions: in vivo, read-out: beta t1/2 (converted)
In short: as §1
In the case of `CCN(CC)CCCN/C(=N\c1ccnc2cc(Cl)ccc12)C(C)C`, the half-life is reported as 6.66 h.

Test system: not listed separately
Test: Half life in mouse liver microsomes at 1 uM by LC/MS analysis
Format: ADME
Conditions: not given
In short: as §2
Work on `CCN(CC)CCCN/C(=N\c1ccnc2cc(Cl)ccc12)C(C)C` yielded a half-life at 1 µM greater than 1 h.
`C/C(=N/c1ccnc2cc(Cl)ccc12)NC1CCN(Cc2ccccc2)CC1` showed a half-life at 1 µM greater than 1 h.
With `C/C(=N/c1ccnc2cc(Cl)ccc12)NCCCN1CCCCC1` the half-life at 1 µM was 0.417 h.
Molecule `C/C(=N/c1ccnc2cc(Cl)ccc12)NC1CCN(C(C)C)CC1` has a half-life at 1 µM greater than 1 h.
